How the values were obtained:
Litomosoides carinii [1] = test: Antifilarial activity against Litomosoides carinii infections in the Jird at dose 100 mg/kg administered subcutaneously; assay type: functional; details: route subcutaneous
Procedure, shortened: (§1)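 L. carinii-infected jirds were dosed. Survivors were killed 55–70 days after the first dose, and the pleural and peritoneal cavities were searched for adult worms. Live worms at autopsy were scored as a percentage relative to sham-dosed controls. Adult worm reduction above 60% was the activity criterion.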

Litomosoides carinii [2] = test: Antifilarial activity against Litomosoides carinii infections in the Jird at dose 100 mg/kg administered orally; assay type: functional; details: route oral; procedure, shortened: as §1
Litomosoides carinii [3] = test: Antifilarial activity against Litomosoides carinii infections in the Jird at dose 3 mg/kg administered orally; assay type: functional; details: route oral; procedure, shortened: as §1
Litomosoides carinii [4] = test: Antifilarial activity against Litomosoides carinii infections in the Jird at dose 25 mg/kg administered orally; assay type: functional; details: route oral; procedure, shortened: as §1
Litomosoides carinii [5] = test: Antifilarial activity against Litomosoides carinii infections in the Jird at dose 50 mg/kg administered orally; assay type: functional; details: route oral; procedure, shortened: as §1
Litomosoides carinii [6] = test: Antifilarial activity against Litomosoides carinii infections in the Jird at dose 12 mg/kg administered orally; assay type: functional; details: route oral; procedure, shortened: as §1
[7] = Antifilarial activity against Litomosoides carinii infections in the Jird at dose 100 mg/kg administered subcutaneously; two or more animals died prematurely considered to be drug toxicity.; assay type: organism-based, Meriones unguiculatus; design: dose 100 mg/kg, route subcutaneous; details: gerbil, in vivo, sc
Procedure, shortened: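 Jirds infected with Litomosoides carinii. Surviving animals killed 55–70 days after first drug dose; pleural and peritoneal cavities searched for adult worms. Live worm count at autopsy scored as percentage relative to sham-dosed controls. Activity criterion: adult worm reduction exceeding 60%.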

Litomosoides carinii [8] = test: Antifilarial activity against Litomosoides carinii infections in the Jird at dose 25 mg/kg administered subcutaneously; assay type: functional; details: route subcutaneous; procedure, shortened: as §1

| Structure (SMILES) | Reduction of live worms (Litomosoides carinii [1]) | Reduction of live worms (Litomosoides carinii [2]) | Reduction of live worms (Litomosoides carinii [3]) | Reduction of live worms (Litomosoides carinii [4]) | further results |
| --- | --- | --- | --- | --- | --- |
| CCN(CC)Cc1cc(Nc2cc(C(F)(F)F)nc(/N=C(\N)Nc3ccc(OC)cc3)n2)ccc1O | 95% | 95% | 2% | 100% |  |
| CCOc1ccc(Nc2cc(C(F)(F)F)nc(/N=C(\N)Nc3ccc(Cl)c(Cl)c3)n2)cc1CN(CC)CC |  | 100% | 21% | 100% |  |
| N/C(=N\c1ccc(Cl)c(Cl)c1)Nc1nc(Nc2ccc(O)c(CN3CCCC3)c2)cc(C(F)(F)F)n1 |  | 100% | 59% | 100% |  |
| CCN(CC)Cc1cc(Nc2cc(C(F)(F)F)nc(/N=C(\N)Nc3ccc(C(=O)c4ccccc4)cc3)n2)ccc1OCc1ccccc1 | 0% | 27% |  |  |  |
| CCN(CC)Cc1cc(Nc2cc(C(F)(F)F)nc(/N=C(\N)Nc3ccc(OC)cc3)n2)ccc1OC | 100% |  | 0% | 100% |  |
| CCN(CC)Cc1cc(Nc2cc(C(F)(F)F)nc(/N=C(\N)Nc3ccccc3)n2)ccc1O |  |  |  |  | Reduction of live worms (Litomosoides carinii [5]): 100%; Reduction of live worms (Litomosoides carinii [6]): 47% |
| CN1CCN(Cc2cc(Nc3cc(C(F)(F)F)nc(/N=C(\N)Nc4ccc(Cl)cc4)n3)ccc2O)CC1 |  |  |  |  | Reduction of live worms (Litomosoides carinii [5]): 98%; Reduction of live worms (Litomosoides carinii [6]): 38% |
| CCNCc1cc(Nc2cc(C(F)(F)F)nc(/N=C(\N)Nc3ccccc3)n2)ccc1OC | 96% |  |  | 33% |  |
| CCN(CC)Cc1cc(Nc2nc(/N=C(\N)Nc3ccc(Cl)c(Cl)c3)nc3c2CCCC3)ccc1O | 0% |  |  |  |  |
| CCOc1ccc(Nc2cc(-c3ccccc3)nc(/N=C(\N)Nc3ccc(Cl)c(Cl)c3)n2)cc1CN(CC)CC |  |  | 15% | 78% | Animals dead [7]: > 2 |
| CCN(CC)Cc1cc(Nc2cc(C(F)(F)F)nc(/N=C(\N)Nc3ccc(Oc4ccccc4)cc3)n2)ccc1O | 3% | 9% |  |  |  |
| CN1CCN(Cc2cc(Nc3cc(C(F)(F)F)nc(/N=C(\N)Nc4ccccc4)n3)ccc2O)CC1 |  | 91% |  |  | Reduction of live worms (Litomosoides carinii [5]): 78%; Reduction of live worms (Litomosoides carinii [6]): 0% |
| CCN(CC)Cc1cc(Nc2cc(C(F)(F)F)nc(/N=C(\N)Nc3ccc(Oc4ccccc4)cc3)n2)ccc1OCc1ccccc1 | 0% | 22% |  |  |  |
| CN(C)Cc1cc(Nc2cc(C(F)(F)F)nc(/N=C(\N)Nc3ccc(Oc4ccccc4)cc3)n2)ccc1O | 12% |  |  |  |  |
| CN1CCN(Cc2cc(Nc3cc(C(F)(F)F)nc(/N=C(\N)Nc4ccc(Oc5ccccc5)cc4)n3)ccc2O)CC1 | 8% |  |  |  |  |
| CN(C)Cc1cc(Nc2cc(C(F)(F)F)nc(/N=C(\N)Nc3ccc(C(F)(F)F)cc3)n2)ccc1O |  |  | 54% | 100% | Animals dead [7]: > 2 |
| CCN(CC)Cc1cc(Nc2cc(C(F)(F)F)nc(/N=C(\N)Nc3ccc(Cl)c(Cl)c3)n2)ccc1OCc1ccccc1 |  | 100% | 52% | 100% |  |
| CCN(CC)Cc1cc(Nc2cc(C(F)(F)F)nc(/N=C(\N)Nc3ccc(C(F)(F)F)cc3)n2)ccc1OC | 100% | 100% | 73% | 100% |  |
| CCN(CC)Cc1cc(Nc2cc(C(F)(F)F)nc(/N=C(\N)Nc3ccccc3)n2)ccc1OC |  |  |  |  | Reduction of live worms (Litomosoides carinii [5]): 100%; Reduction of live worms (Litomosoides carinii [6]): 38% |
| CCN(CC)Cc1cc(Nc2cc(C(F)(F)F)nc(/N=C(\N)Nc3ccc(C(F)(F)F)cc3)n2)ccc1OCc1ccccc1 | 100% | 100% | 0% | 100% |  |
| COc1ccc(Nc2cc(C(F)(F)F)nc(/N=C(\N)Nc3ccc(Cl)c(Cl)c3)n2)cc1CN(C)C | 100% | 100% | 100% | 100% | Animals dead [7]: > 2 |

| Structure (SMILES) | Reduction of live worms (Litomosoides carinii [1]) | Reduction of live worms (Litomosoides carinii [2]) | Reduction of live worms (Litomosoides carinii [3]) | Reduction of live worms (Litomosoides carinii [4]) | further results |
| --- | --- | --- | --- | --- | --- |
| CCNCc1cc(Nc2nc(/N=C(\N)Nc3ccc(Cl)c(Cl)c3)nc3c2CCCC3)ccc1OC |  |  |  |  | Animals dead [7]: > 2; Reduction of live worms (Litomosoides carinii [8]): 69% |
| CCN(CC)Cc1cc(Nc2cc(C(F)(F)F)nc(/N=C(\N)Nc3ccc(Oc4ccccc4)cc3)n2)ccc1OC | 0% |  |  | 27% | Animals dead [7]: > 2 |
| N/C(=N\c1ccc(Cl)cc1)Nc1nc(Nc2ccc(O)c(CN3CCCC3)c2)cc(C(F)(F)F)n1 |  |  |  |  | Reduction of live worms (Litomosoides carinii [5]): 100%; Reduction of live worms (Litomosoides carinii [6]): 87% |
| CN(C)Cc1cc(Nc2cc(C(F)(F)F)nc(/N=C(\N)Nc3ccc(C(=O)c4ccccc4)cc3)n2)ccc1O | 100% |  | -22% | 32% |  |
| COc1ccc(Nc2cc(C(F)(F)F)nc(/N=C(\N)Nc3ccccc3)n2)cc1CN1CCN(C)CC1 |  | 100% | 5% | 95% |  |
| CC(C)CNCc1cc(Nc2cc(C(F)(F)F)nc(/N=C(\N)Nc3ccc(Cl)c(Cl)c3)n2)ccc1O |  | 100% | 35% | 100% |  |
| CCN(CC)Cc1cc(Nc2ccnc3cc(Cl)ccc23)ccc1O.Cl | 100% | 72% |  | 71% | Reduction of live worms (Litomosoides carinii [8]): 61% |
| CN1CCN(Cc2cc(Nc3cc(C(F)(F)F)nc(/N=C(\N)Nc4ccc(C(=O)c5ccccc5)cc4)n3)ccc2O)CC1 | 8% |  |  |  |  |
| CCN(CC)Cc1cc(Nc2cc(-c3ccccc3)nc(/N=C(\N)Nc3ccc(Cl)c(Cl)c3)n2)ccc1O | 53% | 47% |  |  |  |
| CCN(CC)Cc1cc(Nc2cc(C(F)(F)F)nc(/N=C(\N)Nc3ccc(Cl)c(Cl)c3)n2)ccc1OC | 100% |  | 100% | 100% | Reduction of live worms (Litomosoides carinii [8]): 100% |
| N/C(=N\c1ccc(Cl)c(Cl)c1)Nc1nc(Nc2ccc(O)c(CNCC3CCCCC3)c2)cc(C(F)(F)F)n1 | 4% |  |  |  |  |
| CCNCc1cc(Nc2cc(C(F)(F)F)nc(/N=C(\N)Nc3ccc(C(F)(F)F)cc3)n2)ccc1OC | 100% | 100% | 30% | 100% |  |
| CCNCc1cc(Nc2cc(-c3ccccc3)nc(/N=C(\N)Nc3ccc(Cl)c(Cl)c3)n2)ccc1OC | 0% |  |  |  |  |
| CCNCc1cc(Nc2cc(C(F)(F)F)nc(/N=C(\N)Nc3ccc(C(=O)c4ccccc4)cc3)n2)ccc1OC | 0% |  |  |  |  |
| CCNCc1cc(Nc2cc(C(F)(F)F)nc(/N=C(\N)Nc3ccc(Oc4ccccc4)cc3)n2)ccc1OC | 0% |  |  |  |  |
| CCN(CC)Cc1cc(Nc2cc(C(F)(F)F)nc(/N=C(\N)Nc3ccc(Cl)cc3)n2)cc(-c2ccccc2)c1O | 35% | 88% |  |  |  |
| CCN(CC)Cc1cc(Nc2cc(C(F)(F)F)nc(/N=C(\N)Nc3ccc(C(=O)c4ccccc4)cc3)n2)ccc1OC | 19% | 16% |  |  |  |
| CCN(CC)Cc1cc(Nc2cc(C(F)(F)F)nc(/N=C(\N)Nc3ccc(Cl)c(Cl)c3)n2)ccc1OC(C)C | 100% | 100% | 11% | 100% |  |
| CCOC(=O)N1CCN(Cc2cc(Nc3cc(C(F)(F)F)nc(/N=C(\N)Nc4ccc(Cl)c(Cl)c4)n3)ccc2O)CC1 | 31% |  |  |  |  |
| CCN(CC)Cc1cc(Nc2cc(C(F)(F)F)nc(/N=C(\N)Nc3ccc(C(=O)c4ccccc4)cc3)n2)ccc1O | 6% | 6% |  |  |  |
| CCN(CC)Cc1cccc(Nc2cc(C(F)(F)F)nc(/N=C(\N)Nc3ccc(Cl)c(Cl)c3)n2)c1 |  | 100% | 83% | 100% |  |
